# Assay results from different studies.
# Each line is one published result; the experiments were not run side by side.
# Target: Serine/threonine-protein kinase 32C (STK32C, Homo sapiens, UniProt Q86UX6)
SMILES,effect on,mode,technique,tested at,notes,measurement,result
N#Cc1ccc(NC(=O)Nc2ccccc2)cc1,cell-free assay,,competition with immobilised ligand,25 µM,,remaining binding,77%
CC(C)S(=O)(=O)c1ccc2nccc(Nc3ccc4sc(C5CCCC5)nc4c3)c2c1,enzyme activity,inhibitor,,1 µM,,activity vs control,102%
C#Cc1cnc(Nc2ccnc(CO)c2)nc1Nc1ccccc1S(C)(=O)=NC#N (stereo not shown),cell-free assay,,,1 µM,,remaining signal,100%
C=CC(=O)N1CCC[C@@H](n2nc(-c3ccc(Oc4ccccc4)cc3)c3c(N)ncnc32)C1,enzyme activity,inhibitor,,1 µM,,inhibition,14%
Cc1cc(O)c(-c2ccc([C@@H](C)CN(C)C)cc2)c2c1[nH]c(=O)c1sccc12,enzyme activity,inhibitor,,0.1 µM,lysate,inhibition,-1.49%
COc1ccc2oc(-c3ccc4nc(N)oc4c3)c/c(=N\c3ccccc3NC(=O)CCN)c2c1,binding,,,1 µM,,remaining binding,100%
C[C@H]1CC[C@H](n2c3cnccc3c3cnc(Nc4ccc5c(n4)CCN(C(=O)CO)C5)nc32)CC1,cell-free assay,,,1 µM,,remaining signal,100%
CO[C@@H]1[C@H](N(C)C(=O)c2ccccc2)C[C@H]2O[C@]1(C)n1c3ccccc3c3c4c(c5c6ccccc6n2c5c31)C(=O)NC4,enzyme activity,inhibitor,,1 µM,,inhibition,0%
CCCCC(=O)Nc1ccc(-c2ccc3ncn(CCC)c(=O)c3c2)cn1,binding,,competition with immobilised ligand,0.5 µM,,remaining binding,92%
Cc1ccc(NC(=O)c2ccnc(C(F)(F)F)c2)cc1-c1cc(OCCO)nc(N2CCOCC2)c1,binding,,,1 µM,,remaining binding,100%
